From BindingDB's records for doi:10.1021/acs.jmedchem.0c02249 (Lundbeck Research Usa, 2021)

How the values were obtained:
P2X purinoceptor 7 [1] = biological target: T1, P2X purinoceptor 7 (Homo sapiens, UniProt Q99572); test: Antagonist activity at human P2X7 receptor expressed in HEK293 cells assessed as inhibition of BzATP-induced calcium-flux measured after 60 mins by FLIPR analysis
T1 sequence (Q99572 whole entry): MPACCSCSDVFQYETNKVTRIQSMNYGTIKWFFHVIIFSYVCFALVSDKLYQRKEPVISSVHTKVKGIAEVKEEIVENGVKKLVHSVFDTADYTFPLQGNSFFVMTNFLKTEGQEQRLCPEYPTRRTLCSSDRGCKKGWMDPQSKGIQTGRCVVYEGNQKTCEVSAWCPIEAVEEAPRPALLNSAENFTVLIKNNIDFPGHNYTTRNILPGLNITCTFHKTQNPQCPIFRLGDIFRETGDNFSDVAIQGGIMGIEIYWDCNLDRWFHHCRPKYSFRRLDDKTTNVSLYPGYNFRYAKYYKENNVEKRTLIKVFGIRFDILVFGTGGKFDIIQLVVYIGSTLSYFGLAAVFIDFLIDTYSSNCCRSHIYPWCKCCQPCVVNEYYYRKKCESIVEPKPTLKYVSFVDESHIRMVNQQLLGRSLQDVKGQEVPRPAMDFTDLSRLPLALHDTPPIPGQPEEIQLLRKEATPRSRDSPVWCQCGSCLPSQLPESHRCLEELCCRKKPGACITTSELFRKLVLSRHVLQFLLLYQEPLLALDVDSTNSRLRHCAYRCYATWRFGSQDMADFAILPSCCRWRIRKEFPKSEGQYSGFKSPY

P2X purinoceptor 7 [2] = biological target: T2, P2X purinoceptor 7 (Mus musculus, UniProt Q9Z1M0); test: Antagonist activity at mouse P2X7 receptor expressed in HEK293 cells assessed as inhibition of BzATP-induced calcium-flux measured after 60 mins by FLIPR analysis
T2 sequence (Q9Z1M0 whole entry): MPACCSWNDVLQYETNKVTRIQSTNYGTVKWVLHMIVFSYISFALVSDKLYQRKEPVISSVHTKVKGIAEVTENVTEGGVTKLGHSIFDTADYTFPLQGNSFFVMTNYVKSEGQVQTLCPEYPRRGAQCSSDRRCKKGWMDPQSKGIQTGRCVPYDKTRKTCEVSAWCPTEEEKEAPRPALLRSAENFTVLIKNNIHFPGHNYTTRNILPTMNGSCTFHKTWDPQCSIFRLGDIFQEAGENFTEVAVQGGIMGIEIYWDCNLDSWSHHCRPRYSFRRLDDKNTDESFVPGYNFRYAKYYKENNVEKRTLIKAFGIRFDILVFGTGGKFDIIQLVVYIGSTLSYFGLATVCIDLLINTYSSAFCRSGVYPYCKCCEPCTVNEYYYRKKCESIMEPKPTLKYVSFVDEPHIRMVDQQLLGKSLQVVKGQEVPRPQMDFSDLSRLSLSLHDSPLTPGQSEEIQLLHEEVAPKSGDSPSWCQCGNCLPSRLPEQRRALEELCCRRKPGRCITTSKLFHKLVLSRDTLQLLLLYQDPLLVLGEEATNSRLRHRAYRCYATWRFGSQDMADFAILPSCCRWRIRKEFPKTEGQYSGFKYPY
How it was run: (§1)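 Stable rat or mouse P2X7 HEK293 cells in HBSS/20 mM HEPES/2.5 mM probenecid/0.05% BSA, pH 7.4, were loaded with Fluo-4 NW (37 °C 30 min, RT 30 min). After 30 min at RT, calcium fluorescence was read by FLIPR; n ≥ 3.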

P2X purinoceptor 7 [3] = biological target: T3, P2X purinoceptor 7 (Rattus norvegicus, UniProt Q64663); test: Antagonist activity at rat P2X7 receptor expressed in HEK293 cells assessed as inhibition of BzATP-induced calcium-flux measured after 60 mins by FLIPR analysis; how it was run: as §1
T3 sequence (Q64663 whole entry): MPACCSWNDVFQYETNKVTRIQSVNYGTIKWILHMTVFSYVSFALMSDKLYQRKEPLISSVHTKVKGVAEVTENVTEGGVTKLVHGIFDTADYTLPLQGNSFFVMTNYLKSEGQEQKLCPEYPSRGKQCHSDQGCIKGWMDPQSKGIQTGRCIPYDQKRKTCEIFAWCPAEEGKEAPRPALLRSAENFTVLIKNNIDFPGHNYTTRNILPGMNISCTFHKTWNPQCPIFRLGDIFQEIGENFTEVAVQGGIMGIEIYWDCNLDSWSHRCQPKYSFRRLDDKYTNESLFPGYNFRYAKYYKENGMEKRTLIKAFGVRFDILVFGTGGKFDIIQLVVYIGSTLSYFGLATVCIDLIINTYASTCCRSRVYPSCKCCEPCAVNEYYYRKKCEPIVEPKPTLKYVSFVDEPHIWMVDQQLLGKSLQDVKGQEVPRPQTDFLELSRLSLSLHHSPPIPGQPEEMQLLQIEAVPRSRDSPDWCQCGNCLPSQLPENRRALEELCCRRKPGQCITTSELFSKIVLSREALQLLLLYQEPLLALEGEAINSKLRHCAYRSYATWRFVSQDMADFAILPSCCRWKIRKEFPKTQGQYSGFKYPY

P2X purinoceptor 7 [4] = biological target: T3, P2X purinoceptor 7; test: Displacement of [3H]-A-804598 from rat P2X7 receptor expressed in HEK293 cell membrane by in vitro binding assay

- IC50 (P2X purinoceptor 7 [1]): 5.8 µM
- IC50 (P2X purinoceptor 7 [2]): 1.3 µM
- IC50 (P2X purinoceptor 7 [3]): 0.2 µM
- Ki (P2X purinoceptor 7 [4]): 1 µM
SMILES: CCOc1ccc(Nc2ccc(/C(=C3C=C/C(=[N+](/CC)Cc4cccc(S(=O)(=O)[O-])c4)C=C/3C)c3ccc(N(CC)Cc4cccc(S(=O)(=O)O)c4)cc3C)cc2)cc1 [E133]
